pKi: −log10 of the molar value.
The compounds below were run against Human immunodeficiency virus type 1 protease (Human immunodeficiency virus 1, UniProt Q72874) (assay: Inhibition of HIV1 protease).
Procedure, shortened: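 HIV-1 protease (SF-2-WTQ7K-Pr construct for the isolated inhibitors) at 20 µg/mL with 50 µM fluorogenic substrate Abz-Thr-Ile-Nle/Phe-(p-NO2)Gln-Arg-NH2, in 0.1 M MES, 0.2 M NaCl, pH 5.25, 5% (v/v) glycerol. Crude mixtures were screened at 5 µM as percent inhibition.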

Structure (SMILES)	pKi
O=C(N[C@@H](Cc1ccccc1)[C@H](Cc1ccccc1)n1cc(CN2CCN(c3cccc(C(F)(F)F)c3)CC2)nn1)OC1CCCC1 (stereo in doubt; (S,S)-7d) [listing 1 of 2 here]	7.01
CC[C@H](O)c1c(CN2CCN(c3cc(C)ccc3C)CC2)nnn1[C@@H](Cc1ccccc1)[C@H](Cc1ccccc1)NC(=O)OC1CCCC1	7.57
CC(C)(C)OC(=O)N[C@@H](Cc1ccccc1)[C@H](Cc1ccccc1)N=[N+]=[N-]	4.51
Cc1ccc(C)c(N2CCN(Cc3nnn([C@@H](Cc4ccccc4)[C@H](Cc4ccccc4)NC(=O)OC4CCCC4)c3CO)CC2)c1	7.85
Cc1ccc(C)c(N2CCN(Cc3nnn([C@@H](Cc4ccccc4)[C@H](Cc4ccccc4)NC(=O)OC4CCCC4)c3[C@@H](C)O)CC2)c1	7.60
Cc1ccc(C)c(N2CCN(Cc3nnn([C@@H](Cc4ccccc4)[C@H](Cc4ccccc4)NC(=O)OC4CCCC4)c3[C@H](C)O)CC2)c1	8.00
Cc1ccc(C)c(N2CCN(Cc3nnn([C@@H](Cc4ccccc4)[C@H](Cc4ccccc4)NC(=O)OC4CCCC4)c3[Si](C)(C)C)CC2)c1	< 5.60

The compounds below were run against Human immunodeficiency virus type 1 protease (Human immunodeficiency virus 1) (UniProt Q72874) (assay: Inhibition of HIV1 protease at 5 uM).
Procedure, shortened: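 Crude click-reaction DMSO mixtures (azide-alkyne, CuSO4 with copper turning, 1:1 tBuOH/H2O, 50 °C, 5 days) diluted to 5 µM in 0.1 M MES, 0.2 M NaCl, pH 5.25, 5% glycerol; HIV-1 protease 20 µg/mL plus fluorogenic substrate 50 µM added; fluorescence read directly in microplate; percent inhibition; TL-3 100 nM positive control.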

inhibition	Structure (SMILES)
25%	O=C(N[C@@H](Cc1ccccc1)[C@H](Cc1ccccc1)n1cc(CN2CCN(c3ncccn3)CC2)nn1)OC1CCCC1
67%	O=C(N[C@@H](Cc1ccccc1)[C@H](Cc1ccccc1)n1cc(CN2CCC(c3ccccc3)CC2)nn1)OC1CCCC1
22%	O=C(N[C@@H](Cc1ccccc1)[C@H](Cc1ccccc1)n1cc(CN2CCN(C3CCCCC3)CC2)nn1)OC1CCCC1
28%	O=C(N[C@@H](Cc1ccccc1)[C@H](Cc1ccccc1)n1cc(CN2CCCC(c3ccccc3)C2)nn1)OC1CCCC1 (stereo not given in full)
26%	CCN1CCN(Cc2cn([C@@H](Cc3ccccc3)[C@H](Cc3ccccc3)NC(=O)OC3CCCC3)nn2)CC1
64%	O=C(N[C@@H](Cc1ccccc1)[C@H](Cc1ccccc1)n1cc(CN2CCN(c3ccc(F)cc3)CC2)nn1)OC1CCCC1
80%	Cc1ccccc1N1CCN(Cc2cn([C@@H](Cc3ccccc3)[C@H](Cc3ccccc3)NC(=O)OC3CCCC3)nn2)CC1
93%	O=C(N[C@@H](Cc1ccccc1)[C@H](Cc1ccccc1)n1cc(CN2CCN(c3cccc(Cl)c3)CC2)nn1)OC1CCCC1
12%	O=C(N[C@@H](Cc1ccccc1)[C@H](Cc1ccccc1)n1cc(CN2CCN(c3ccncc3)CC2)nn1)OC1CCCC1
35%	O=C(N[C@@H](Cc1ccccc1)[C@H](Cc1ccccc1)n1cc(CN2CCN(C(=O)OCc3ccccc3)CC2)nn1)OC1CCCC1
51%	CC(C)(C)OC(=O)N1CCN(Cc2cn([C@@H](Cc3ccccc3)[C@H](Cc3ccccc3)NC(=O)OC3CCCC3)nn2)CC1
87%	Cc1cccc(N2CCN(Cc3cn([C@@H](Cc4ccccc4)[C@H](Cc4ccccc4)NC(=O)OC4CCCC4)nn3)CC2)c1
75%	Cc1ccc(Cl)cc1N1CCN(Cc2cn([C@@H](Cc3ccccc3)[C@H](Cc3ccccc3)NC(=O)OC3CCC3)nn2)CC1
77%	O=C(N[C@@H](Cc1ccccc1)[C@H](Cc1ccccc1)n1cc(CN2CCN(c3ccc(Cl)cc3)CC2)nn1)OC1CCCC1
86%	Cc1c(Cl)cccc1N1CCN(Cc2cn([C@@H](Cc3ccccc3)[C@H](Cc3ccccc3)NC(=O)OC3CCCC3)nn2)CC1
81%	O=C(N[C@@H](Cc1ccccc1)[C@H](Cc1ccccc1)n1cc(CN2CCN(c3ccc(F)cc3F)CC2)nn1)OC1CCCC1

inhibition	Structure (SMILES)
36%	O=C(N[C@@H](Cc1ccccc1)[C@H](Cc1ccccc1)n1cc(CN2CCN(c3ccccn3)CC2)nn1)OC1CCCC1
23%	O=C(N[C@@H](Cc1ccccc1)[C@H](Cc1ccccc1)n1cc(CN2CCC(n3c(=O)[nH]c4ccccc43)CC2)nn1)OC1CCCC1
76%	O=C(N[C@@H](Cc1ccccc1)[C@H](Cc1ccccc1)n1cc(CN2CCN(c3ccccc3Cl)CC2)nn1)OC1CCCC1
82%	O=C(N[C@@H](Cc1ccccc1)[C@H](Cc1ccccc1)n1cc(CN2CCN(c3ccccc3)CC2)nn1)OC1CCCC1
86%	O=C(N[C@@H](Cc1ccccc1)[C@H](Cc1ccccc1)n1cc(CN2CCN(c3ccc(Cl)c(Cl)c3)CC2)nn1)OC1CCCC1
63%	Cc1ccc(Cl)cc1N1CCN(Cc2cn([C@@H](Cc3ccccc3)[C@H](Cc3ccccc3)NC(=O)OC3CCCCCC3)nn2)CC1
38%	COc1ccccc1N1CCN(Cc2cn([C@@H](Cc3ccccc3)[C@H](Cc3ccccc3)NC(=O)OC3CCCC3)nn2)CC1
89%	O=C(N[C@@H](Cc1ccccc1)[C@H](Cc1ccccc1)n1cc(CN2CCN(c3cc(Cl)cc(Cl)c3)CC2)nn1)OC1CCCC1
66%	Cc1ccc(Cl)cc1N1CCN(Cc2cn([C@@H](Cc3ccccc3)[C@H](Cc3ccccc3)NC(=O)OC3CCCCC3)nn2)CC1
14%	O=C(N[C@@H](Cc1ccccc1)[C@H](Cc1ccccc1)n1cc(CN2CCN(c3cnccn3)CC2)nn1)OC1CCCC1
48%	O=C(N[C@@H](Cc1ccccc1)[C@H](Cc1ccccc1)n1cc(CN2CCN(c3ccc(C(F)(F)F)cc3)CC2)nn1)OC1CCCC1
70%	O=C(N[C@@H](Cc1ccccc1)[C@H](Cc1ccccc1)n1cc(CN2CCC(Cc3ccccc3)CC2)nn1)OC1CCCC1
85%	O=C(N[C@@H](Cc1ccccc1)[C@H](Cc1ccccc1)n1cc(CN2CCN(c3cccc(O)c3)CC2)nn1)OC1CCCC1
29%	O=C(N[C@@H](Cc1ccccc1)[C@H](Cc1ccccc1)n1cc(CN2CCN(Cc3ccc4c(c3)OCO4)CC2)nn1)OC1CCCC1
27%	CCOC(=O)N1CCN(Cc2cn([C@@H](Cc3ccccc3)[C@H](Cc3ccccc3)NC(=O)OC3CCCC3)nn2)CC1

The next lines start with the compound.

Structure (SMILES)	inhibition
Cc1ccc(Cl)cc1N1CCN(Cc2cn([C@@H](Cc3ccccc3)[C@H](Cc3ccccc3)NC(=O)OCc3ccccc3)nn2)CC1	29%
O=C(N[C@@H](Cc1ccccc1)[C@H](Cc1ccccc1)n1cc(CN2CCC3(CC2)C(=O)NCN3c2ccccc2)nn1)OC1CCCC1	17%
Cc1ccc(Cl)cc1N1CCN(Cc2cn([C@@H](Cc3ccccc3)[C@H](Cc3ccccc3)NC(=O)C3CCCC3)nn2)CC1	28%
Cc1cccc(N2CCN(Cc3cn([C@@H](Cc4ccccc4)[C@H](Cc4ccccc4)NC(=O)OC4CCCC4)nn3)CC2C)c1 (stereo not given in full)	55%
O=C(N[C@@H](Cc1ccccc1)[C@H](Cc1ccccc1)n1cc(CN2CCN(c3cccc(C(F)(F)F)c3)CC2)nn1)OC1CCCC1 (stereo in doubt; (S,S)-11s)	86%
Cc1ccc(Cl)cc1N1CCN(Cc2cn([C@@H](Cc3ccccc3)[C@H](Cc3ccccc3)NC(=O)Oc3ccccc3)nn2)CC1	31%
O=C(N[C@@H](Cc1ccccc1)[C@H](Cc1ccccc1)n1cc(CN2CCC(O)(c3ccc(Cl)cc3)CC2)nn1)OC1CCCC1	26%
Cc1ccc(Cl)cc1N1CCN(Cc2cn([C@@H](Cc3ccccc3)[C@H](Cc3ccccc3)NC(=O)NC3CCCCC3)nn2)CC1	15%
O=C(N[C@@H](Cc1ccccc1)[C@H](Cc1ccccc1)n1cc(CN2CCC(O)(c3ccc(Cl)c(C(F)(F)F)c3)CC2)nn1)OC1CCCC1	48%
Cc1ccc(Cl)cc1N1CCN(Cc2cn([C@@H](Cc3ccccc3)[C@H](Cc3ccccc3)NC(=O)OCC3CC3)nn2)CC1	69%
O=C(N[C@@H](Cc1ccccc1)[C@H](Cc1ccccc1)n1cc(CN2CCC(O)(c3cccc(C(F)(F)F)c3)CC2)nn1)OC1CCCC1	34%
Cc1ccc(Cl)cc1N1CCN(Cc2cn([C@@H](Cc3ccccc3)[C@H](Cc3ccccc3)NC(=O)OCC(C)C)nn2)CC1	73%
Cc1ccc(Cl)cc1N1CCN(Cc2cn([C@@H](Cc3ccccc3)[C@H](Cc3ccccc3)NC(=O)OCC3CCC3)nn2)CC1	75%
COC(=O)N[C@@H](Cc1ccccc1)[C@H](Cc1ccccc1)n1cc(CN2CCN(c3cc(Cl)ccc3C)CC2)nn1	25%
Cc1ccc(Cl)cc1N1CCN(Cc2cn([C@@H](Cc3ccccc3)[C@H](Cc3ccccc3)NC(=O)OCC3CCCCC3)nn2)CC1	53%
O=C(N[C@@H](Cc1ccccc1)[C@H](Cc1ccccc1)n1cc(CN2CC=C(c3ccc(Cl)cc3)CC2)nn1)OC1CCCC1	58%
O=C(N[C@@H](Cc1ccccc1)[C@H](Cc1ccccc1)n1cc(CN2CCC(O)(c3ccccc3)CC2)nn1)OC1CCCC1	20%
Cc1ccc(Cl)cc1N1CCN(Cc2cn([C@@H](Cc3ccccc3)[C@H](Cc3ccccc3)NC(=O)NC(C)C)nn2)CC1	19%
Cc1ccc(Cl)cc1N1CCN(Cc2cn([C@@H](Cc3ccccc3)[C@H](Cc3ccccc3)NC(=O)NC3CCCC3)nn2)CC1	19%
Cc1ccc(Cl)cc1N1CCN(Cc2cn([C@@H](Cc3ccccc3)[C@H](Cc3ccccc3)NC(=O)O[C@H]3CCOC3)nn2)CC1	85%
Cc1ccc(Cl)cc1N1CCN(Cc2cn([C@@H](Cc3ccccc3)[C@H](Cc3ccccc3)NC(=O)Nc3ccc(F)cc3)nn2)CC1	30%
Cc1ccc(Cl)cc1N1CCN(Cc2cn([C@@H](Cc3ccccc3)[C@H](Cc3ccccc3)NC(=O)C3CCCCC3)nn2)CC1	17%
Cc1ccc(Cl)cc1N1CCN(Cc2cn([C@@H](Cc3ccccc3)[C@H](Cc3ccccc3)NC(=O)OCC3CCCC3)nn2)CC1	76%
Cc1ccc(Cl)cc1N1CCN(Cc2cn([C@@H](Cc3ccccc3)[C@H](Cc3ccccc3)NC(=O)OCC3CCCO3)nn2)CC1 (stereo not given in full)	41%
O=C(N[C@@H](Cc1ccccc1)[C@H](Cc1ccccc1)n1cc(CN2CCN(c3cccc(C(F)(F)F)c3)CC2)nn1)OC1CCCC1 (stereo in doubt; (S,S)-7d) [listing 2 of 2 here]	87%
Cc1ccc(Cl)cc1N1CCN(Cc2cn([C@@H](Cc3ccccc3)[C@H](Cc3ccccc3)NC(=O)c3ccco3)nn2)CC1	25%
CCOC(=O)N[C@@H](Cc1ccccc1)[C@H](Cc1ccccc1)n1cc(CN2CCN(c3cc(Cl)ccc3C)CC2)nn1	41%
